For series [1], the system named is MDA-MB-468 cells (mtp53 R273H) compared to MCF7 cells (wtp53). As to the kind of experiment: Cy5p53Tet cellular uptake by live cell imaging. The series is classed as cell-based, human. Particulars: 500 nM, 2 h incubation, 37 °C; confocal microscopy, Nikon Element analysis, at least 200 cells per sample.
The test system of series [2] is MDA-MB-468 cells (mtp53) compared to MCF7 cells (wtp53). As to the kind of experiment: Cy5p53Tet cellular uptake by flow cytometry. The series is classed as cell-based, human. Particulars: 2 h, 37 °C. The method in brief: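 MCF7 and MDA-MB-468 cells in DMEM with 10% FBS, seeded at 5 × 10^5 per well and held at 37 °C overnight. Medium swapped for vehicle, 100 or 500 nM Cy5-peptide for 2 h at 37 °C. Cells washed, trypsinized, pelleted and resuspended in PBS. 2 × 10^4 events per sample; geometric MFI taken.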

In series [3] the test system is MCF-10A nonmalignant human mammary epithelial cells (wtp53). Put plainly: Peptide cytotoxicity assay. In kind it is cell-based. Particulars: 500 nM Cy5p53Tet, 24 h, three independent experiments.
The next series relates to MCF7 cells (wtp53). As to the kind of experiment: Peptide cytotoxicity assay. In kind it is cell-based, human. Conditions: 500 nM Cy5p53Tet, 24 h, three independent experiments. The method in brief:
(§1)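 Cells (1.25 × 10^5, 12-well) seeded the day before at 37 °C, then given 500 nM Cy5-peptide for 24 h. MTT (5 mg/mL solution) added for 1 h at 37 °C. Product dissolved in 0.04 N HCl/isopropanol, 5 min in the dark at room temperature. Absorbance read at 550 nm minus 620 nm background. Three independent experiments; mean ± SEM, t-test.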

For series [4], the system named is MDA-MB-468 cells (mtp53 R273H). Put plainly: Peptide cytotoxicity assay. In kind it is cell-based, human. Particulars: 500 nM Cy5p53Tet, 24 h, three independent experiments. The method in brief:
as §1

The test system of series [5] is HCC70 cells (mtp53 R248Q). Put plainly: Peptide cytotoxicity assay. The series is classed as cell-based, human. Particulars: 500 nM Cy5p53Tet, 24 h, three independent experiments. The method in brief:
as §1

Series [6] has as its system MDA-MB-468 (mtp53 R273H) and MCF7 (wtp53) xenografts. As to the kind of experiment: NIRF imaging in mice bearing bilateral MCF7/MDA-MB-468 xenografts. The series is classed as in vivo, mouse.
The subject of series [7] is MDA-MB-468 shp53 cells (mtp53 R273H knockdown). Put plainly: Cy5p53Tet uptake with and without shRNA depletion of mtp53. In kind it is cell-based, human. Conditions: 500 nM; for Reduction of Cy5p53Tet signal (relative ROI intensity) on depletion of mtp53: knockdown vs control. The method in brief: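 MDA-MB-468 shp53 knockdown induced with 8 μg/mL doxycycline for 7 days; p53 depletion checked by Western blot. Cells seeded at 2 × 10^5 per well 1 day before, then given 500 nM Cy5-peptide at 37 °C for 30 min, 2 h, 4 h or 24 h. Peptide removed, cells PBS-washed, Hoechst-stained (1 μg/mL, 5 min), confocal Z-stacks at 60×. Three independent experiments; mean + SEM, two-tailed t-test.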

Setting [8] is: after intravenous administration, IVIS Spectrum.

Turning to “H-CysCy5-RKKRRQRRGEYFTLQIRGRER-FEMFRELNEALELK-OH [Cy5p53Tet]”, the “Uptake of Cy5p53Tet in MDA-MB-468 cells compared to MCF7 cells” value in series [1] is on record as “twofold higher uptake”. For the same substance, the “Geometric MFI, fold more uptake in MDA-MB-468 than in MCF7 cells” value in series [2] (100 nM Cy5p53Tet) was found to be 1.58 fold; in series [2] (500 nM Cy5p53Tet) it was 1.65 fold. Also, the “Reduction of mitochondrial activity (MTT)” value in series [3] is given as “No significant reduction of mitochondrial activity”; in the series with MCF7 cells (wtp53), 9.8%; in series [4], 10.6%; in series [5] it was 13.6%. The “In vivo NIRF signal in MCF7 tumors” value in series [6] (setting [8]) is reported as “no signal was present”. The “In vivo NIRF signal in MDA-MB-468 tumors” value in series [6] (setting [8]) is reported as “clearly observed”. The “Signal in healthy tissues (whole-body and resected tissue images)” value in series [6] (liver, large intestines, small intestines, three mice) is “significantly high levels of the signal in several healthy tissues”. Besides, the “Reduction of Cy5p53Tet signal (relative ROI intensity) on depletion of mtp53” value in series [7] (30 min incubation) is recorded as 61%; in series [7] (2 h incubation), 63%; in series [7] (4 h incubation), 67%. Besides, the “Difference of Cy5p53Tet signal between knockdown and control cells” value in series [7] (24 h incubation) is listed as “no statistically significant difference”.

Values taken from PMC8068092 (Molecular pharmaceutics, 2020).
